Data as given in publication PMC2292750 (PLoS Medicine, 2008).

Tests used:
[1] = test system: mouse PDAC cells; format: cell-based; details: flow cytometry
How it was run: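 Early-passage PDAC cells came from Kras/p53L/L mouse tumors; normal primary ductal cells came from wild-type mice. Phage (~1 × 10^12 PFU) were labeled with 0.25 mg/ml FITC for 1 h and PEG-purified. Cells were incubated with 1 μM (FITC) phage for 1 h at 37 °C, washed three times with DPBS and trypsinized. Mean fluorescence was read by flow cytometry at 10,000 cells/sample.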

[2] = test system: normal human ductal cells; format: cell-based; details: FITC-labeled phage 1 μM, 1 h at 37 °C, FACS
How it was run: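 Normal human ductal cells were incubated with 1 μM (FITC) FITC-labeled test phage or an unrelated control phage clone (SNLHPSD) for 1 h at 37 °C. Cells were washed three times with DPBS, trypsinized and centrifuged, then read by flow cytometry at 10,000 cells/sample. Mean fluorescence served as relative uptake.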

[3] = target: plectin-1 (Mus musculus, UniProt Q9QXS1); experiment: Competition experiment with anti-plectin-1 antibody; format: binding; details: coincubation of anti-plectin-1 antibody and FITC-labeled phage with mouse PDAC cells, 1 h at 37 °C, versus vehicle
[4] = test system: mouse PanINs and PDAC lesions, frozen sections; experiment: Binding of FITC-labeled phage to frozen mouse pancreas sections; details: 1 μM FITC-labeled phage, 1 h at 37 °C, fluorescence microscopy, n = 3
How it was run: (§1)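 Frozen tissues (n = 3) were embedded in OCT, cut at 5 μm and arrayed on slides. Sections were incubated for 1 h at 37 °C with 1 μM FITC-labeled test phage or FITC-labeled control phage (no insert). They were then washed three times with PBS, fixed in 2% paraformaldehyde and imaged by fluorescence microscopy (40× objective).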

[5] = test system: human PDAC; experiment: Binding of FITC-labeled phage to frozen human PDAC sections; details: 1 μM FITC-labeled phage, 1 h at 37 °C, fluorescence microscopy
How it was run: as §1

Sequence of plectin-1 (Q9QXS1 whole entry): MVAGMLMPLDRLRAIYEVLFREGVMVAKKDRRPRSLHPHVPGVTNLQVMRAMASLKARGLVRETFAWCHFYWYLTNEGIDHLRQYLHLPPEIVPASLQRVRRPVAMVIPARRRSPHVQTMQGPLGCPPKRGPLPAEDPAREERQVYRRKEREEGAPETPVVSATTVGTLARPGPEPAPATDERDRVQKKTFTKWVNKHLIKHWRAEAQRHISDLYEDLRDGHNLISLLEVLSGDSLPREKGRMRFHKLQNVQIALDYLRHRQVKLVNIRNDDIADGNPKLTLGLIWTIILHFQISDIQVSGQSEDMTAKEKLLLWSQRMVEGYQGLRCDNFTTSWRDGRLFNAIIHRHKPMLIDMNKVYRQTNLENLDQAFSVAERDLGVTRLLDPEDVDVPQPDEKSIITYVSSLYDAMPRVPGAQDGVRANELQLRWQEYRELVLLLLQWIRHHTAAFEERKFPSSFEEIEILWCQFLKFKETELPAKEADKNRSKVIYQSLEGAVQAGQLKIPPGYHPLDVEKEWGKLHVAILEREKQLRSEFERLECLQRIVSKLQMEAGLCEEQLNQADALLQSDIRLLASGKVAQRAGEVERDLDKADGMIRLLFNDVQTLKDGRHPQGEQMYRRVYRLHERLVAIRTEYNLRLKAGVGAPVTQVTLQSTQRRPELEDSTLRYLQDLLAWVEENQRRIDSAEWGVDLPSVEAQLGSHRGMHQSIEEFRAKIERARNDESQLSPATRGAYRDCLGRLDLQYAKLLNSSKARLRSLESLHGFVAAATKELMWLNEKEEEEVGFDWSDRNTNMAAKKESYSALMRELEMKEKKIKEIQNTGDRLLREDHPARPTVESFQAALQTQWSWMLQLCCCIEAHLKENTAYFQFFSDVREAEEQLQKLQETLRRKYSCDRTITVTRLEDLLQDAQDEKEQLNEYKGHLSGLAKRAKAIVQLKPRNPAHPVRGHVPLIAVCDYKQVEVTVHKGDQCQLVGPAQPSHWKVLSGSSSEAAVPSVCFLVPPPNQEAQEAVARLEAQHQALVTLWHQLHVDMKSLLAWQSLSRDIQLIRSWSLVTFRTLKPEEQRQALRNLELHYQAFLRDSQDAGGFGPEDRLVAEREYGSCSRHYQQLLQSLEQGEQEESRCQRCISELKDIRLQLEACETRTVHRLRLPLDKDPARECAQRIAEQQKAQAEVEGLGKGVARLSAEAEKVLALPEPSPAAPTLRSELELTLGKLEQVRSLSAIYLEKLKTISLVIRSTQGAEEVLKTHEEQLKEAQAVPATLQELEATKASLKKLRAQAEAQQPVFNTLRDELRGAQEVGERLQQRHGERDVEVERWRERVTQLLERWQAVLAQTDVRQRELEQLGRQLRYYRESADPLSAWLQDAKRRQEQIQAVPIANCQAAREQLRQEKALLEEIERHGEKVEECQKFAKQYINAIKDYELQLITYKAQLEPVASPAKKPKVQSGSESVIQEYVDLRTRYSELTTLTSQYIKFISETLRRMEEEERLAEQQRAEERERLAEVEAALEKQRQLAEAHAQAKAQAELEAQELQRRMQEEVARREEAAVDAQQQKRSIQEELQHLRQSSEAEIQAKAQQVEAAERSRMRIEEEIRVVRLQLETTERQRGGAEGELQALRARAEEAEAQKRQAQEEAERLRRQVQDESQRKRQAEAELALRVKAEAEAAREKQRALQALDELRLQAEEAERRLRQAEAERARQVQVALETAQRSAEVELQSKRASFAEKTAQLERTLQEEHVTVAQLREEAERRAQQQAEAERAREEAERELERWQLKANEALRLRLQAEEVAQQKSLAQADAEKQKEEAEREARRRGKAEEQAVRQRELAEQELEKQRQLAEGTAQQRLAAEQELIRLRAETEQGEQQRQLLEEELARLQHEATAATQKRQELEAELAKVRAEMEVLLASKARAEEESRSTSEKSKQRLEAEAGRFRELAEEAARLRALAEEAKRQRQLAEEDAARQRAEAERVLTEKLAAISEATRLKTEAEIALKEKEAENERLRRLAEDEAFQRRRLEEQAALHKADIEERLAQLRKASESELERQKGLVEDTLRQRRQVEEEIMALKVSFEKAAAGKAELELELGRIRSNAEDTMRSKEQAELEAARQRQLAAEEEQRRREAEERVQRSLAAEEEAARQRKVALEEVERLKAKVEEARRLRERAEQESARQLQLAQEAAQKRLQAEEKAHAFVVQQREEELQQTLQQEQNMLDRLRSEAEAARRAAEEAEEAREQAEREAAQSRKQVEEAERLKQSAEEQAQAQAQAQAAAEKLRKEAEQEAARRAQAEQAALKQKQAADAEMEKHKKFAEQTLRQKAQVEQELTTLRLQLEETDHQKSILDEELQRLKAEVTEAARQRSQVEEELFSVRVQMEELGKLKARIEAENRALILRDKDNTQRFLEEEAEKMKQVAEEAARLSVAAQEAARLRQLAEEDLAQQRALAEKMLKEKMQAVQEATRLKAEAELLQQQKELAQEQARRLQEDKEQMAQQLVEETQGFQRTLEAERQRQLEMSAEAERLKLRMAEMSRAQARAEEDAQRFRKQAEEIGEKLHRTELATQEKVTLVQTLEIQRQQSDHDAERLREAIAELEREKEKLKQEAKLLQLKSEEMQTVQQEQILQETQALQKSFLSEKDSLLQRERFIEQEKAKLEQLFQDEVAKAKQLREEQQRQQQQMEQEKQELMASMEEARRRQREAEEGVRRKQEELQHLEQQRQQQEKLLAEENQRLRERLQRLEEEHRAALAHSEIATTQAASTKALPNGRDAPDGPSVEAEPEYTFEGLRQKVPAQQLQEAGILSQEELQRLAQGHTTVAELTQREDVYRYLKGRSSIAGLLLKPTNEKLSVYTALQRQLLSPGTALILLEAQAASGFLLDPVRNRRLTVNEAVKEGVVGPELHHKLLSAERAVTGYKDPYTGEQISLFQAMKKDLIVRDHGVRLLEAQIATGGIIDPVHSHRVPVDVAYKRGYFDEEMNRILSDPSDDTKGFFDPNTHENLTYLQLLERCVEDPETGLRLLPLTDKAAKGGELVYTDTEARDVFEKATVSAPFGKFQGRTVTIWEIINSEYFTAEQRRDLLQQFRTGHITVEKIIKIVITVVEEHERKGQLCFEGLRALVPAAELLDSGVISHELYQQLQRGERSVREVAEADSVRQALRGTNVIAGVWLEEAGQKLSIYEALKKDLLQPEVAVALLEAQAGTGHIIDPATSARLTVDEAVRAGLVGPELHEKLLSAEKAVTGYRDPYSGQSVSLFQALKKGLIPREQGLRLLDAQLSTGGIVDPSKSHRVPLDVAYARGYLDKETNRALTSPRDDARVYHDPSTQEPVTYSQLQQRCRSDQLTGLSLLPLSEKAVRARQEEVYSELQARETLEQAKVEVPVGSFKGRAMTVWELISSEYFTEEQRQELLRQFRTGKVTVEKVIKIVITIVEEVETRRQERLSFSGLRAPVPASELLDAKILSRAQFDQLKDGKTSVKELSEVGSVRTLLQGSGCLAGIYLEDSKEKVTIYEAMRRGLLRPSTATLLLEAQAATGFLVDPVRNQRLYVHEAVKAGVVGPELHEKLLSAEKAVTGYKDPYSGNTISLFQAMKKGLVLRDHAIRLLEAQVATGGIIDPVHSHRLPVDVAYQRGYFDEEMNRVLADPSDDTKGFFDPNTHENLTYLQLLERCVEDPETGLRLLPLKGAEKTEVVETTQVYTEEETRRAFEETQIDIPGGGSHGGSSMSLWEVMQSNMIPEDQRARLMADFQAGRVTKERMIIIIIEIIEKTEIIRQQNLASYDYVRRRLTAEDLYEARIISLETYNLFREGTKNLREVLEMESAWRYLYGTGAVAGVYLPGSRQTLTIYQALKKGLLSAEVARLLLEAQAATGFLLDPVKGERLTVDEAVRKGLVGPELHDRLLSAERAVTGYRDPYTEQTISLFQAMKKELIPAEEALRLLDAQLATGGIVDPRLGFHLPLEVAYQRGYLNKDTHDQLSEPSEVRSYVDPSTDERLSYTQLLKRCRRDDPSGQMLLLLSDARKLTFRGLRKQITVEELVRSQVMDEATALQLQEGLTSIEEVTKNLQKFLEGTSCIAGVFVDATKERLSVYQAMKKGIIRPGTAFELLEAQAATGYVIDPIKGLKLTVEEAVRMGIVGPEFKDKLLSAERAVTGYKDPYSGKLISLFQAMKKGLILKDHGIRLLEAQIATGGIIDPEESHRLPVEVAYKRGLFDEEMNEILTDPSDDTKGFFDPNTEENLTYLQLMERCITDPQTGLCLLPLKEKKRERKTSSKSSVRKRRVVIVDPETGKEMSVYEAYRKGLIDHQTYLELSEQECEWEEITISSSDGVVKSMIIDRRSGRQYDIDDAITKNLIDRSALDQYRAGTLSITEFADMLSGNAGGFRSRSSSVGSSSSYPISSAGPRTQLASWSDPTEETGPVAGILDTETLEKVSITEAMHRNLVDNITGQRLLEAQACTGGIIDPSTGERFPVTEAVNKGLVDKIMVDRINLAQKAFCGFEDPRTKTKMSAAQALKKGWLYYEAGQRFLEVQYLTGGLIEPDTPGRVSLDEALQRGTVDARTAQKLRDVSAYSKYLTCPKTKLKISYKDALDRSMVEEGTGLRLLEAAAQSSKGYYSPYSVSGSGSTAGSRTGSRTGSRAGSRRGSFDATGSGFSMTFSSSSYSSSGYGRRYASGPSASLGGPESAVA

Substance: KTLLPTP [clone 27]
- specificity for mouse PDAC cells over normal ductal cells ([1]; FITC-labeled phage, 1 μM (FITC), 1 h at 37 °C, mean fluorescence): 112 fold
- specificity (ratio of clone 27/unrelated clone mean fluorescence) [2]: 0.85
- abrogation of binding [3]: 96.9%
- binding to PanINs and PDAC lesions on frozen sections [4]: prominent binding
- detection of human PDAC on frozen sections [5]: able to specifically detect human PDAC

Substance: TMAPSIK [clone 15]
- rank of affinity among fluorescein-labeled phage clones ([1]; mouse PDAC and normal ductal cells, unpublished data): second in affinity
